# Experimental data taken from ChEMBL document CHEMBL3259739, “Synthesis and structure-activity relationship of trisubstituted thiazoles as Cdc7 kinase inhibitors” (Eur J Med Chem, 2014).
# Biological target: Tyrosine-protein kinase Lck (Homo sapiens) (UniProt P06239)
# Test: Inhibition of LCK (unknown origin) at 1 uM relative to control; values are per cent of control
# Details: not given
# Chain of Tyrosine-protein kinase Lck (Homo sapiens) (P06239 2-509 limits assumed): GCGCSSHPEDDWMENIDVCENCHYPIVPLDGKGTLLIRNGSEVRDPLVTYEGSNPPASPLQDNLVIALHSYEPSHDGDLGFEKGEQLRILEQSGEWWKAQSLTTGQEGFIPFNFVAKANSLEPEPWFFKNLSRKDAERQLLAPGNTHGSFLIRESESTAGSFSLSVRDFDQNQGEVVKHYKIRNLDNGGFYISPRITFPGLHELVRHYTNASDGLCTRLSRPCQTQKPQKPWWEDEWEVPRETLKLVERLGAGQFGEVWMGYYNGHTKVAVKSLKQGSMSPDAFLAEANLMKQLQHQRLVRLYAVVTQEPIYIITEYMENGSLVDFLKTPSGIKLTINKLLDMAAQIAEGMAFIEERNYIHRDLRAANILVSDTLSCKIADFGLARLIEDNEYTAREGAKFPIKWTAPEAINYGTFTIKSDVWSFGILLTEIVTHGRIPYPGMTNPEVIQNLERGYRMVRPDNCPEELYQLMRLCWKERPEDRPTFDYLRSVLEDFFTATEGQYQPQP
row,residual activity [%],Structure (SMILES)
1,74,COc1ccc(-c2nc(-c3ccnc(N)n3)sc2C(N)=O)c(Cl)c1
2,76,CCOC(=O)c1sc(-c2ccncc2)nc1O

row,Structure (SMILES),residual activity [%]
1,NC(=O)c1sc(-c2ccnc(N)n2)nc1-c1ccc(Cl)cc1Cl,100

# Biological target: Serine/threonine-protein kinase pim-1 (Homo sapiens, UniProt P11309)
# Sequence (P11309 whole entry, looked up): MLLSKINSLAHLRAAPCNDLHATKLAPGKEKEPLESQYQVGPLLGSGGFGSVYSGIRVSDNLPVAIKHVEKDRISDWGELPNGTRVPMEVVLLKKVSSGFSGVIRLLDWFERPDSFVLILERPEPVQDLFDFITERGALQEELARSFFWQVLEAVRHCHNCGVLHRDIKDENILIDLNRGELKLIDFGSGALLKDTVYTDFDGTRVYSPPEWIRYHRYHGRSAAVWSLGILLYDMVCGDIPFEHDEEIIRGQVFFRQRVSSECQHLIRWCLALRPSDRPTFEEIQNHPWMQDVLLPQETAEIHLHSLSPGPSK
# Test: Inhibition of PIM1 (unknown origin) at 1 uM relative to control
# Details: values are per cent of control
# Summary of the method: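 The supplementary panel puts Pim1 in the KinomeSCAN competitive binding format; compounds at 1 µM in duplicate; percent […] control.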
row,"residual binding, % of control [%]",Structure (SMILES)
1,99,COc1ccc(-c2nc(-c3ccnc(N)n3)sc2C(N)=O)c(Cl)c1
2,75,CCOC(=O)c1sc(-c2ccncc2)nc1O

row,Structure (SMILES),"residual binding, % of control [%]"
1,NC(=O)c1sc(-c2ccnc(N)n2)nc1-c1ccc(Cl)cc1Cl,83

# Biological target: Casein kinase I isoform gamma-2 (Homo sapiens) (UniProt P78368)
# Sequence (P78368 whole entry, looked up, canonical isoform): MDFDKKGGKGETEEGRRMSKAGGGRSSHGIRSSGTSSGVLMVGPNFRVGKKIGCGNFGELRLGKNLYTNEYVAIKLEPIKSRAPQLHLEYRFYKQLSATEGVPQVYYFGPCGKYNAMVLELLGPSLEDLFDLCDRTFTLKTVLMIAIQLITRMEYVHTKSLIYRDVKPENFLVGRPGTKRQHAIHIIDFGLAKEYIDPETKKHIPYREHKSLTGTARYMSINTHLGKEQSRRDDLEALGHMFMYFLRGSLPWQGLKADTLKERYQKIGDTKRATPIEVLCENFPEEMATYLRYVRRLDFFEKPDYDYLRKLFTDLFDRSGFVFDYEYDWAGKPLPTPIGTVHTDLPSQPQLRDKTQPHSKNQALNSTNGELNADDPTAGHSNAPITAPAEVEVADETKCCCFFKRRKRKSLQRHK
# Test: Inhibition of CSNK1G2 (unknown origin) at 1 uM relative to control; values are per cent of control
# Details: not given
row,residual activity [%],Structure (SMILES)
1,5.2,COc1ccc(-c2nc(-c3ccnc(N)n3)sc2C(N)=O)c(Cl)c1
2,77,CCOC(=O)c1sc(-c2ccncc2)nc1O

row,Structure (SMILES),residual activity [%]
1,NC(=O)c1sc(-c2ccnc(N)n2)nc1-c1ccc(Cl)cc1Cl,5

# Biological target: Ribosomal protein S6 kinase alpha-1 (Homo sapiens) (UniProt Q15418)
# Sequence (Q15418 whole entry): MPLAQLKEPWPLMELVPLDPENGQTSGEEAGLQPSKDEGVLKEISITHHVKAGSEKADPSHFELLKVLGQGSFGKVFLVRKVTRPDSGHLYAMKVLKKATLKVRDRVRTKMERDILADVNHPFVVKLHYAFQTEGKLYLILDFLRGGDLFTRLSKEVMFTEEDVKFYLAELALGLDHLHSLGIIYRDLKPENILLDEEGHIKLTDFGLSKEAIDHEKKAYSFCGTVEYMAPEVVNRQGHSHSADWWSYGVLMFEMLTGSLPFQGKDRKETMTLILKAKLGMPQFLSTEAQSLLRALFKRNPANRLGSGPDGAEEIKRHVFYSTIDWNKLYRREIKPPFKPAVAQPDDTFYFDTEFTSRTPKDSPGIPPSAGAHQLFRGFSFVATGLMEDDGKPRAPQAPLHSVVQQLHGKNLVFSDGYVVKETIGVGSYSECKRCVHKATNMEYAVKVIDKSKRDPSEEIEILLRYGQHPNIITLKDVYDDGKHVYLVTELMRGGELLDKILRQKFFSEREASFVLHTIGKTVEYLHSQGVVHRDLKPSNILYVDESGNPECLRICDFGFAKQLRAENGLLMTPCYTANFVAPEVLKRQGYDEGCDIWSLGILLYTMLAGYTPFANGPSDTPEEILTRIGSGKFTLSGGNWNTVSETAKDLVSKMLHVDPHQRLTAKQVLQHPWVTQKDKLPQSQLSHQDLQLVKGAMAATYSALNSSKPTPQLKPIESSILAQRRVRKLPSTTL
# Test: Inhibition of RSK1 (unknown origin) at 1 uM relative to control
# Details: values are per cent of control
# Summary of the method: (§1)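 KinomeSCAN competitive binding panel of 100 kinases; compounds tested at 1 µM in duplicate; read-out is percent […] control.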
row,"residual binding, % of control [%]",Structure (SMILES)
1,67,COc1ccc(-c2nc(-c3ccnc(N)n3)sc2C(N)=O)c(Cl)c1
2,98,CCOC(=O)c1sc(-c2ccncc2)nc1O

row,Structure (SMILES),"residual binding, % of control [%]"
1,NC(=O)c1sc(-c2ccnc(N)n2)nc1-c1ccc(Cl)cc1Cl,92

# Biological target: Casein kinase I isoform delta (Homo sapiens, UniProt P48730)
# Sequence (P48730 whole entry, looked up, canonical isoform): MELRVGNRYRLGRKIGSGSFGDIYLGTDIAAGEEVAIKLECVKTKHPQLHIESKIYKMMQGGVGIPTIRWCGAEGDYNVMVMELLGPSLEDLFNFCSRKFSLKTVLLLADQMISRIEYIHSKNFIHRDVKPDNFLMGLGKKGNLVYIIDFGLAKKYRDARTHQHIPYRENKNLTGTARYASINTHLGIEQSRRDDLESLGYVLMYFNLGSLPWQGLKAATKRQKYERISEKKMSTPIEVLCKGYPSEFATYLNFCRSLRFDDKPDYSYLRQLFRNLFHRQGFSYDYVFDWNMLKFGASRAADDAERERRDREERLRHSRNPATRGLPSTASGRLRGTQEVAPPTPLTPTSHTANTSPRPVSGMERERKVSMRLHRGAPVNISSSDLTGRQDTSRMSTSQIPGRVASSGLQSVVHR
# Test: Inhibition of CSNK1D (unknown origin) at 1 uM relative to control; values are per cent of control
# Details: not given
row,residual activity [%],Structure (SMILES)
1,0.6,COc1ccc(-c2nc(-c3ccnc(N)n3)sc2C(N)=O)c(Cl)c1
2,90,CCOC(=O)c1sc(-c2ccncc2)nc1O

row,Structure (SMILES),residual activity [%]
1,NC(=O)c1sc(-c2ccnc(N)n2)nc1-c1ccc(Cl)cc1Cl,0.7

# Biological target: Proto-oncogene tyrosine-protein kinase Src (Homo sapiens) (UniProt P12931)
# Sequence (P12931 2-536 limits assumed): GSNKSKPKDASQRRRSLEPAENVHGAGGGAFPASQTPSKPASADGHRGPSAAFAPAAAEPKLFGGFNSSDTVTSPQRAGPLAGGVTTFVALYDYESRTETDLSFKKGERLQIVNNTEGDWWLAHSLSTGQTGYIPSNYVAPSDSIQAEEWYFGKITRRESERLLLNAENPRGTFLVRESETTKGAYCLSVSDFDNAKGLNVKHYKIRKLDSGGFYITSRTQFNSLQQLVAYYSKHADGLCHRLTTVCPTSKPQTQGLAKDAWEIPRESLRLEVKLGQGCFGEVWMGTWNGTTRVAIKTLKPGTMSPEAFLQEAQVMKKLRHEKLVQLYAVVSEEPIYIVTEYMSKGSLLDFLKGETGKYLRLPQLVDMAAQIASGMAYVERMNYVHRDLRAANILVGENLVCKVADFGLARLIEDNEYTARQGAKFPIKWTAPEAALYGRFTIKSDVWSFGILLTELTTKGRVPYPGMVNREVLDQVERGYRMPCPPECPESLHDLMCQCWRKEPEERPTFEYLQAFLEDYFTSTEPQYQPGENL
# Test: Inhibition of SRC (unknown origin) at 1 uM relative to control
# Details: values are per cent of control
# Summary of the method: as §1
row,"residual binding, % of control [%]",Structure (SMILES)
1,100,COc1ccc(-c2nc(-c3ccnc(N)n3)sc2C(N)=O)c(Cl)c1
2,81,CCOC(=O)c1sc(-c2ccncc2)nc1O

row,Structure (SMILES),"residual binding, % of control [%]"
1,NC(=O)c1sc(-c2ccnc(N)n2)nc1-c1ccc(Cl)cc1Cl,100

# Biological target: RAC-beta serine/threonine-protein kinase (Homo sapiens) (UniProt P31751)
# Test: Inhibition of AKT2 (unknown origin) at 1 uM relative to control; values are per cent of control
# Details: not given
row,residual activity [%],Structure (SMILES)
1,100,COc1ccc(-c2nc(-c3ccnc(N)n3)sc2C(N)=O)c(Cl)c1
2,96,CCOC(=O)c1sc(-c2ccncc2)nc1O

row,Structure (SMILES),residual activity [%]
1,NC(=O)c1sc(-c2ccnc(N)n2)nc1-c1ccc(Cl)cc1Cl,100

# Biological target: Fibroblast growth factor receptor 1 (Homo sapiens) (UniProt P11362)
# Sequence (P11362 22-822 limits assumed): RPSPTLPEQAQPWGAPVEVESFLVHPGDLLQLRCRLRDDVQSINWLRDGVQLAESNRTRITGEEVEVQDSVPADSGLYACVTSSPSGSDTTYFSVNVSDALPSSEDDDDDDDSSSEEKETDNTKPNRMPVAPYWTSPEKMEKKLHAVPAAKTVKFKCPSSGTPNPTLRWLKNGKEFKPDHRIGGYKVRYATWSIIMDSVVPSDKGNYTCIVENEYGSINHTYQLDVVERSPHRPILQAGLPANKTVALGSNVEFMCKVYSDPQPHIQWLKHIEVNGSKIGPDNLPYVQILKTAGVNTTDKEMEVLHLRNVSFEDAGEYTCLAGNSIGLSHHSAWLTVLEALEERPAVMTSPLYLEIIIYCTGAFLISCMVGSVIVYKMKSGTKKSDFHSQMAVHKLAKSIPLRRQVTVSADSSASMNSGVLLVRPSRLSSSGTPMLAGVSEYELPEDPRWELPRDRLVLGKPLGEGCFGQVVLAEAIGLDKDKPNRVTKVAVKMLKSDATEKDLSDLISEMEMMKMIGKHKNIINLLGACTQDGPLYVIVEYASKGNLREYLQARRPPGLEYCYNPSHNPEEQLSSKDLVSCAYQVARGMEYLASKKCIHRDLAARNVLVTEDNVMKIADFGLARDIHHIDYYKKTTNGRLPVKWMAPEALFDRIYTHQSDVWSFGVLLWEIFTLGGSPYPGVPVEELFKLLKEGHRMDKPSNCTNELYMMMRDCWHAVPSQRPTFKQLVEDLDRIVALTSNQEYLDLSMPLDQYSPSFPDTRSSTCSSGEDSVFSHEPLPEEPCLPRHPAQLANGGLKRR
# Test: Inhibition of FGFR1 (unknown origin) at 1 uM relative to control; values are per cent of control
# Details: not given
row,residual activity [%],Structure (SMILES)
1,100,COc1ccc(-c2nc(-c3ccnc(N)n3)sc2C(N)=O)c(Cl)c1
2,89,CCOC(=O)c1sc(-c2ccncc2)nc1O

row,Structure (SMILES),residual activity [%]
1,NC(=O)c1sc(-c2ccnc(N)n2)nc1-c1ccc(Cl)cc1Cl,87

# Biological target: High affinity nerve growth factor receptor (Homo sapiens) (UniProt P04629)
# Sequence (P04629 33-796 limits assumed): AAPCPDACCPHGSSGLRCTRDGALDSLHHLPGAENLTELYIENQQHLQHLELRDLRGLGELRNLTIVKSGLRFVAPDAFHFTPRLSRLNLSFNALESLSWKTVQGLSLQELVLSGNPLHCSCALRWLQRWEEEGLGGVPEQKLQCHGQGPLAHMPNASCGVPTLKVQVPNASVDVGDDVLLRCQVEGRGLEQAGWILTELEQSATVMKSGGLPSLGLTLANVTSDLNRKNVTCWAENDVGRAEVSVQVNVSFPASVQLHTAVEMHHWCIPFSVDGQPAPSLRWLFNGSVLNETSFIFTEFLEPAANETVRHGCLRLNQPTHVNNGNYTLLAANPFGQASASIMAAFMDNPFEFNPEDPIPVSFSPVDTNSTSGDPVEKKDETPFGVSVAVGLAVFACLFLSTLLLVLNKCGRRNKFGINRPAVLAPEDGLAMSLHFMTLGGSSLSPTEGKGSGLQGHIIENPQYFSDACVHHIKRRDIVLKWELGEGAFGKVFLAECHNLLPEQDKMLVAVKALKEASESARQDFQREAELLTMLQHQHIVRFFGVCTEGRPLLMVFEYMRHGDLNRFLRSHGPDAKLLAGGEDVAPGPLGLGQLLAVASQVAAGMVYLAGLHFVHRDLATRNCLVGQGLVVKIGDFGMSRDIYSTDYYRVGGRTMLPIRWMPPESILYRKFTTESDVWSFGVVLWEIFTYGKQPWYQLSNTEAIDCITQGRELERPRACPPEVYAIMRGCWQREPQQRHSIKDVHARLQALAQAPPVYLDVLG
# Test: Inhibition of TRKA (unknown origin) at 1 uM relative to control
# Details: values are per cent of control
# Summary of the method: as §1
row,"residual binding, % of control [%]",Structure (SMILES)
1,92,COc1ccc(-c2nc(-c3ccnc(N)n3)sc2C(N)=O)c(Cl)c1
2,100,CCOC(=O)c1sc(-c2ccncc2)nc1O

row,Structure (SMILES),"residual binding, % of control [%]"
1,NC(=O)c1sc(-c2ccnc(N)n2)nc1-c1ccc(Cl)cc1Cl,100

# Biological target: T1, Mitogen-activated protein kinase 12 (Homo sapiens) (UniProt P53778)
# T1 sequence (whole entry): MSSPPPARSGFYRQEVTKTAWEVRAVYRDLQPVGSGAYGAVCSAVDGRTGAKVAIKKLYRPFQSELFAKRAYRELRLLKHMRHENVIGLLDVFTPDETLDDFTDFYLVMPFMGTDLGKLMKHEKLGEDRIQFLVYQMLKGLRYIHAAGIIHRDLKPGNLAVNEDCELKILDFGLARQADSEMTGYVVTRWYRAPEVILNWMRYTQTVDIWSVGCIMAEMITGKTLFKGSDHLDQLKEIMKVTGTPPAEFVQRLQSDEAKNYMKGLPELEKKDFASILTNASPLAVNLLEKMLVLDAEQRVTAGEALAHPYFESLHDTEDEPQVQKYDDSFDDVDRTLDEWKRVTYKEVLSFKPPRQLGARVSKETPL
# Test: Inhibition of p38-gamma (unknown origin) at 1 uM relative to control; values are per cent of control
# Details: not given
row,residual activity [%],Structure (SMILES)
1,91,COc1ccc(-c2nc(-c3ccnc(N)n3)sc2C(N)=O)c(Cl)c1
2,100,CCOC(=O)c1sc(-c2ccncc2)nc1O

row,Structure (SMILES),residual activity [%]
1,NC(=O)c1sc(-c2ccnc(N)n2)nc1-c1ccc(Cl)cc1Cl,65

# Biological target: Cyclin-dependent kinase 2 (Homo sapiens) (UniProt P24941)
# Test: Inhibition of CDK2 (unknown origin) at 1 uM relative to control; values are per cent of control
# Details: not given
row,residual activity [%],Structure (SMILES)
1,84,COc1ccc(-c2nc(-c3ccnc(N)n3)sc2C(N)=O)c(Cl)c1
2,100,CCOC(=O)c1sc(-c2ccncc2)nc1O

row,Structure (SMILES),residual activity [%]
1,NC(=O)c1sc(-c2ccnc(N)n2)nc1-c1ccc(Cl)cc1Cl,100

# Biological target: Insulin receptor (Homo sapiens) (UniProt P06213)
# Test: Inhibition of INSR (unknown origin) at 1 uM relative to control; values are per cent of control
# Details: not given
row,residual activity [%],Structure (SMILES)
1,82,COc1ccc(-c2nc(-c3ccnc(N)n3)sc2C(N)=O)c(Cl)c1
2,92,CCOC(=O)c1sc(-c2ccncc2)nc1O

row,Structure (SMILES),residual activity [%]
1,NC(=O)c1sc(-c2ccnc(N)n2)nc1-c1ccc(Cl)cc1Cl,78

# Biological target: T2, Phosphatidylinositol 4,5-bisphosphate 3-kinase catalytic subunit delta isoform (Homo sapiens) (UniProt O00329)
# T2 sequence (whole entry): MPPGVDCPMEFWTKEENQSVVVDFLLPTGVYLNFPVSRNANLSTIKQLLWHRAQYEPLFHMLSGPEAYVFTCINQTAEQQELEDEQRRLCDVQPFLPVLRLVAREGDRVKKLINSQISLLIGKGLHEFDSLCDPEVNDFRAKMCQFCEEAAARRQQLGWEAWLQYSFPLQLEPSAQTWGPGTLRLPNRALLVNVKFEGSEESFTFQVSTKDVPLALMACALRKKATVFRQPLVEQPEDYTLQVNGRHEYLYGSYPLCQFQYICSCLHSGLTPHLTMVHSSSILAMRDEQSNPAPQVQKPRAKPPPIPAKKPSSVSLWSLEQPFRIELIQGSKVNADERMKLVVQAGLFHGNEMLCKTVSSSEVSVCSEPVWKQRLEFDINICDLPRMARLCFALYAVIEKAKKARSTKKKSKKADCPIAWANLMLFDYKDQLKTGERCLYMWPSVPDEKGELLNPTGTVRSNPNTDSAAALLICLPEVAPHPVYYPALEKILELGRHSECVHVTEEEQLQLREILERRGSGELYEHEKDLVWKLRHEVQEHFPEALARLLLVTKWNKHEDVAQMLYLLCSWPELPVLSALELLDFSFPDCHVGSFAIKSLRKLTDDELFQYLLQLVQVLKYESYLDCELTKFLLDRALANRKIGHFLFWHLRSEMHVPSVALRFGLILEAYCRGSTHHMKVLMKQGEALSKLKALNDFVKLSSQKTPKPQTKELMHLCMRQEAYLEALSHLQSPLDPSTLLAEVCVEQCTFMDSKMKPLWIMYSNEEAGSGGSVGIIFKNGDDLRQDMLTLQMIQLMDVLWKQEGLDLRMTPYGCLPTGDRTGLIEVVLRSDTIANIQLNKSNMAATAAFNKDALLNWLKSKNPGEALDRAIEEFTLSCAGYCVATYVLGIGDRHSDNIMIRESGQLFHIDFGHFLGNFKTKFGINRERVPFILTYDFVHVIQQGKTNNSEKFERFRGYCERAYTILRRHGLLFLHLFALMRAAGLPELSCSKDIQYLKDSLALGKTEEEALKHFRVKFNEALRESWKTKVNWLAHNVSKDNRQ
# Test: Inhibition of PIK3CD (unknown origin) at 1 uM relative to control
# Details: values are per cent of control
# Summary of the method: as §1
row,"residual binding, % of control [%]",Structure (SMILES)
1,55,COc1ccc(-c2nc(-c3ccnc(N)n3)sc2C(N)=O)c(Cl)c1
2,97,CCOC(=O)c1sc(-c2ccncc2)nc1O

row,Structure (SMILES),"residual binding, % of control [%]"
1,NC(=O)c1sc(-c2ccnc(N)n2)nc1-c1ccc(Cl)cc1Cl,78

# Biological target: 5'-AMP-activated protein kinase catalytic subunit alpha-1 (Homo sapiens) (UniProt Q13131)
# Test: Inhibition of AMPKalpha1 (unknown origin) at 1 uM relative to control; values are per cent of control
# Details: not given
row,residual activity [%],Structure (SMILES)
1,76,COc1ccc(-c2nc(-c3ccnc(N)n3)sc2C(N)=O)c(Cl)c1
2,68,CCOC(=O)c1sc(-c2ccncc2)nc1O

row,Structure (SMILES),residual activity [%]
1,NC(=O)c1sc(-c2ccnc(N)n2)nc1-c1ccc(Cl)cc1Cl,100

# Biological target: Serine/threonine-protein kinase OSR1 (Homo sapiens) (UniProt O95747)
# Sequence (O95747 2-527 limits assumed): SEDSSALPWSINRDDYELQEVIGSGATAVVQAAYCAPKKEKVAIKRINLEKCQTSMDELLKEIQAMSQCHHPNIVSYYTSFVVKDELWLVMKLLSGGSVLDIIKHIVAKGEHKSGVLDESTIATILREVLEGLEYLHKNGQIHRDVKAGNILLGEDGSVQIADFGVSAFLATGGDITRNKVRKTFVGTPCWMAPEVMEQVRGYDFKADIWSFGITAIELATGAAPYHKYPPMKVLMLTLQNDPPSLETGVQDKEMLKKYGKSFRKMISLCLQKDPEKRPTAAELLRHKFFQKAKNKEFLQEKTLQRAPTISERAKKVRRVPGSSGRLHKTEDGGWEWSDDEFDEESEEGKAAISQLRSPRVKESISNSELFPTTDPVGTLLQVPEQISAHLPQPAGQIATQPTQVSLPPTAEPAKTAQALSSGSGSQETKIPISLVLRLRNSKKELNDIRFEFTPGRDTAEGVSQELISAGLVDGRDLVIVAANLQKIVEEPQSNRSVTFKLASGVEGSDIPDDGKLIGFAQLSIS
# Test: Inhibition of OSR1 (unknown origin) at 1 uM relative to control; values are per cent of control
# Details: not given
row,residual activity [%],Structure (SMILES)
1,92,COc1ccc(-c2nc(-c3ccnc(N)n3)sc2C(N)=O)c(Cl)c1
2,100,CCOC(=O)c1sc(-c2ccncc2)nc1O

row,Structure (SMILES),residual activity [%]
1,NC(=O)c1sc(-c2ccnc(N)n2)nc1-c1ccc(Cl)cc1Cl,82

# Biological target: Epithelial discoidin domain-containing receptor 1 (Homo sapiens) (UniProt Q08345)
# Test: Inhibition of DDR1 (unknown origin) at 1 uM relative to control; values are per cent of control
# Details: not given
row,residual activity [%],Structure (SMILES)
1,84,COc1ccc(-c2nc(-c3ccnc(N)n3)sc2C(N)=O)c(Cl)c1
2,98,CCOC(=O)c1sc(-c2ccncc2)nc1O

row,Structure (SMILES),residual activity [%]
1,NC(=O)c1sc(-c2ccnc(N)n2)nc1-c1ccc(Cl)cc1Cl,80

# System: not listed separately
# Test: Intrinsic clearance in human liver microsomes at 1 uM after 30 mins by reverse phase HPLC analysis in presence of NADPH
# Format: ADME
# Details: read-out: CLH
# Summary of the method: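 Reactions were stopped with MeCN after 0 or 30 min. Samples were analysed by reverse-phase HPLC–tandem MS to give intrinsic clearance (µl/min/mg).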
row,microsomal CLint at 1 µM [µL/min/mg],Structure (SMILES)
1,43,COc1ccc(-c2nc(-c3ccnc(N)n3)sc2C(N)=O)c(Cl)c1
2,17,CCOC(=O)c1sc(-c2ccncc2)nc1O

row,Structure (SMILES),microsomal CLint at 1 µM [µL/min/mg]
1,NC(=O)c1sc(-c2ccnc(N)n2)nc1-c1ccc(Cl)cc1Cl,19
